Experimental findings from ChEMBL document CHEMBL1955828, “Anti-mycobacterial activities of some cationic and anionic calix[4]arene derivatives” (Bioorg Med Chem, 2012) are described below.

Converted amounts (≈) assume the structure as drawn.

Series [1] deals with Mycobacterium tuberculosis. In words: Antimycobacterial activity against Mycobacterium tuberculosis H37Rv after 6 days by MTT assay. In kind it is functional, organism-based. The following applies: 144 h. The essentials: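 Twofold serial compound dilutions in Middlebrook 7H9 broth were inoculated with bacterial suspension in 7H9 (H37Rv, or INH-resistant MYC5165) and incubated 6 days. MTT (1 mg/mL) was then added, followed by 1 more day of incubation, solubilisation buffer, and OD read at 570 nm. MIC was the lowest concentration inhibiting growth relative to untreated bacilli, and IC50 was also determined.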
On the technique in general: Formazan colour is commonly taken as a measure of viable cells.

Series [2] deals with Mycobacterium tuberculosis. Nature of the series: Antimycobacterial activity against Mycobacterium tuberculosis H37Rv at 1 uM after 6 days by MTT assay. The series is classed as functional. The conditions noted are these: 144 h, read-out: GI.
Series [3] concerns Mycobacterium tuberculosis. In words: Antimycobacterial activity against Mycobacterium tuberculosis H37Rv at 10 uM after 6 days by MTT assay. The following applies: 144 h, read-out: GI. In kind it is functional.
Series [4] in a line: Cytotoxicity against human MRC5 cells by MTT assay. The series is classed as cell-based.
Another series concerns Escherichia coli. In words: Antibacterial activity against Escherichia coli ATCC 25922 by microdilution method. In kind it is functional. In general terms: In broth dilution the organism is exposed to a series of concentrations in liquid medium.
Another series has as its system Pseudomonas aeruginosa. In words: Antibacterial activity against Pseudomonas aeruginosa ATCC 27853 by microdilution method. The series is classed as functional.
In another series the test system is Staphylococcus aureus. In words: Antibacterial activity against Staphylococcus aureus ATCC 25923 by microdilution method. In kind it is functional.
The subject of the next series is Enterococcus faecalis. Nature of the series: Antibacterial activity against Enterococcus faecalis ATCC 29212 by microdilution method. In kind it is functional.

In series [1], `c1ccc(-c2ccccn2)nc1` [DIPYRIDYL] had an MIC of 160 µM (≈ 25 µg/mL).
`CN[C@@H]1[C@H](O[C@H]2[C@H](O[C@H]3[C@H](O)[C@@H](O)[C@H](N=C(N)N)[C@@H](O)[C@@H]3N=C(N)N)O[C@@H](C)[C@]2(O)C=O)O[C@@H](CO)[C@H](O)[C@H]1O` [STREPTOMYCIN] showed an MIC in series [1] of 0.7 µM (≈ 0.407 µg/mL).
On to `CO[C@H]1/C=C/O[C@@]2(C)Oc3c(C)c(O)c4c(O)c(c(/C=N/N5CCN(C)CC5)c(O)c4c3C2=O)NC(=O)/C(C)=C\C=C\[C@H](C)[C@H](O)[C@@H](C)[C@@H](O)[C@@H](C)[C@H](OC(C)=O)[C@@H]1C` [RIFAMPIN], for which the MIC in series [1] was found to be 0.24 µM (≈ 0.198 µg/mL). Against the preceding compound, the MIC is about 2.9-fold lower.
In series [1], `Cc1cccc(-c2cccc(COc3c4cc(S(=O)(=O)O)cc3Cc3cc(S(=O)(=O)O)cc(c3O)Cc3cc(S(=O)(=O)O)cc(c3OCc3cccc(-c5cccc(C)n5)n3)Cc3cc(S(=O)(=O)O)cc(c3O)C4)n2)n1` came in with an MIC of over 50 µM.
Take `O=C(O)Cc1cc2c(O)c(c1)Cc1cc(CC(=O)O)cc(c1O)Cc1cc(CC(=O)O)cc(c1O)Cc1cc(CC(=O)O)cc(c1O)C2`: the inhibition of growth at 1 µM in series [2] is 0%. Besides, in series [3], the inhibition of growth at 10 µM is 7%.
In series [1], `O=C(O)c1cn(C2CC2)c2cc(N3CCNCC3)c(F)cc2c1=O` [CIPROFLOXACIN] returned an MIC of 2.5 µM (≈ 0.828 µg/mL).
Turning to `Cc1ccc(-c2ccc(COc3c4cc(CCNC(=N)N)cc3Cc3cc(CCNC(=N)N)cc(c3O)Cc3cc(CCNC(=N)N)cc(c3OCc3ccc(-c5ccc(C)cn5)nc3)Cc3cc(CCNC(=N)N)cc(c3O)C4)cn2)nc1.O=C(O)C(F)(F)F`, in series [2], the inhibition of growth at 1 µM was found to be 62%. The inhibition of growth at 10 µM in series [3] was determined as 98%. The same compound had an IC50 in series [1] of 50 nM. Further, the MIC is 0.8 µM in series [1]; 4 µg/mL in the series on Escherichia coli; 4 µg/mL in the series on Pseudomonas aeruginosa; 4 µg/mL against Staphylococcus aureus; 4 µg/mL with Enterococcus faecalis. The CC50 in series [4] was 128 µg/mL.
Consider `Cc1csc(-c2nc(COc3c4cc(CCNC(=N)N)cc3Cc3cc(CCNC(=N)N)cc(c3O)Cc3cc(CCNC(=N)N)cc(c3OCc3csc(-c5nc(C)cs5)n3)Cc3cc(CCNC(=N)N)cc(c3O)C4)cs2)n1.O=C(O)C(F)(F)F`, for which, in series [2], the inhibition of growth at 1 µM amounted to 54%. Further, in series [3], the inhibition of growth at 10 µM came out at 90%. In addition, the half-inhibitory concentration (IC50) in series [1] turned out to be 400 nM. The MIC in series [1] was 1.6 µM; in the series with Escherichia coli it was 4 µg/mL; against Pseudomonas aeruginosa, 4 µg/mL; against Staphylococcus aureus it was 4 µg/mL; in the series with Enterococcus faecalis, 4 µg/mL. Moreover, in series [4], the midpoint of cytotoxicity, the CC50, lay at 16 µg/mL.
Turning to `Cc1cccc(-c2cccc(COc3c4cc(CCN)cc3Cc3cc(CCN)cc(c3O)Cc3cc(CCN)cc(c3OCc3cccc(-c5cccc(C)n5)n3)Cc3cc(CCN)cc(c3O)C4)n2)n1`, in series [2], the inhibition of growth at 1 µM was 7%. In addition, in series [3], the inhibition of growth at 10 µM came to 0%.
In series [1], `Cc1cccc(-c2cccc(COc3c4cc(CP(=O)(O)O)cc3Cc3cc(CP(=O)(O)O)cc(c3O)Cc3cc(CP(=O)(O)O)cc(c3OCc3cccc(-c5cccc(C)n5)n3)Cc3cc(CP(=O)(O)O)cc(c3O)C4)n2)n1` showed an IC50 of 12400 nM and an MIC of 50 µM (≈ 58.2 µg/mL).
For the compound `N=C(N)NCCc1cc2c(O)c(c1)Cc1cc(CCNC(=N)N)cc(c1O)Cc1cc(CCNC(=N)N)cc(c1O)Cc1cc(CCNC(=N)N)cc(c1O)C2.O=C(O)C(F)(F)F`, the inhibition of growth at 1 µM in series [2] turned out to be 73%. Moreover, the inhibition of growth at 10 µM in series [3] came to 97%. In series [1], this compound showed an IC50 of 250 nM. Besides, the MIC in series [1] was 0.8 µM; against Escherichia coli, 4 µg/mL; in the series with Pseudomonas aeruginosa, 4 µg/mL; against Staphylococcus aureus, 4 µg/mL; against Enterococcus faecalis, 4 µg/mL. Further, the CC50 in series [4] came to 256 µg/mL.
In series [1], `Cc1csc(-c2nc(COc3c4cc(CP(=O)(O)O)cc3Cc3cc(CP(=O)(O)O)cc(c3O)Cc3cc(CP(=O)(O)O)cc(c3OCc3csc(-c5nc(C)cs5)n3)Cc3cc(CP(=O)(O)O)cc(c3O)C4)cs2)n1` registered an MIC of 50 µM (≈ 59.5 µg/mL).
On to `Cc1ccc(-c2ccc(COc3c4cc(CCN)cc3Cc3cc(CCN)cc(c3O)Cc3cc(CCN)cc(c3OCc3ccc(-c5ccc(C)cn5)nc3)Cc3cc(CCN)cc(c3O)C4)cn2)nc1`, for which, in series [2], the inhibition of growth at 1 µM came to 63%. Further, the inhibition of growth at 10 µM in series [3] is 81%. Also, in series [1], the IC50 turned out to be 200 nM and it took 0.8 µM (≈ 0.769 µg/mL) to inhibit growth (MIC).
The compound `NNC(=O)c1ccncc1` [ISONIAZID] showed an MIC in series [1] of 0.6 µM (≈ 0.0823 µg/mL). That is a sub-micromolar value.
In turn, `CCc1cc(C(N)=S)ccn1` [ETHIONAMIDE] showed an MIC in series [1] of 9 µM (≈ 1.5 µg/mL).
In the case of `Cc1csc(-c2nc(COc3c4cc(S(=O)(=O)O)cc3Cc3cc(S(=O)(=O)O)cc(c3O)Cc3cc(S(=O)(=O)O)cc(c3OCc3csc(-c5nc(C)cs5)n3)Cc3cc(S(=O)(=O)O)cc(c3O)C4)cs2)n1`, in series [1], the MIC is over 50 µM.
For `Cc1cccc(-c2cccc(COc3c4cc(CC(=O)O)cc3Cc3cc(CC(=O)O)cc(c3O)Cc3cc(CC(=O)O)cc(c3OCc3cccc(-c5cccc(C)n5)n3)Cc3cc(CC(=O)O)cc(c3O)C4)n2)n1`, the MIC in series [1] was over 50 µM.
As for `CC[C@@H](CO)NCCN[C@@H](CC)CO` [ETHAMBUTOL], the inhibition of growth at 10 µM in series [3] amounted to 65%. For the same compound, in series [1], the MIC came out at 9.8 µM (≈ 2 µg/mL).
As to `O=P(O)(O)Cc1cc2c(O)c(c1)Cc1cc(CP(=O)(O)O)cc(c1O)Cc1cc(CP(=O)(O)O)cc(c1O)Cc1cc(CP(=O)(O)O)cc(c1O)C2`, the inhibition of growth at 1 µM in series [2] was 0%. In addition, the inhibition of growth at 10 µM in series [3] stood at 5%.
Consider `Cc1csc(-c2nc(COc3c4cc(CCN)cc3Cc3cc(CCN)cc(c3O)Cc3cc(CCN)cc(c3OCc3csc(-c5nc(C)cs5)n3)Cc3cc(CCN)cc(c3O)C4)cs2)n1`, for which, in series [2], the inhibition of growth at 1 µM amounted to 25%. In series [3], the inhibition of growth at 10 µM is 19%.
Turning to `NCCc1cc2c(O)c(c1)Cc1cc(CCN)cc(c1O)Cc1cc(CCN)cc(c1O)Cc1cc(CCN)cc(c1O)C2`, the inhibition of growth at 1 µM in series [2] came out at 27%. The inhibition of growth at 10 µM in series [3] is 76%. In series [1], this compound gave an IC50 of 400 nM and an MIC of 3.2 µM (≈ 1.91 µg/mL).
For `Cc1cccc(-c2cccc(COc3c4cc(CCNC(=N)N)cc3Cc3cc(CCNC(=N)N)cc(c3O)Cc3cc(CCNC(=N)N)cc(c3OCc3cccc(-c5cccc(C)n5)n3)Cc3cc(CCNC(=N)N)cc(c3O)C4)n2)n1.O=C(O)C(F)(F)F`, the inhibition of growth at 1 µM in series [2] amounted to 7%. The inhibition of growth at 10 µM in series [3] amounted to 10%. For the same compound, the MIC in the series on Escherichia coli, against Pseudomonas aeruginosa, with Staphylococcus aureus and in the series on Enterococcus faecalis was 4 µg/mL in each case.
For `Cc1csc(-c2nc(COc3c4cc(CC(=O)O)cc3Cc3cc(CC(=O)O)cc(c3O)Cc3cc(CC(=O)O)cc(c3OCc3csc(-c5nc(C)cs5)n3)Cc3cc(CC(=O)O)cc(c3O)C4)cs2)n1`, the MIC in series [1] is over 50 µM.
Turning to `O=S(=O)(O)c1cc2c(O)c(c1)Cc1cc(S(=O)(=O)O)cc(c1O)Cc1cc(S(=O)(=O)O)cc(c1O)Cc1cc(S(=O)(=O)O)cc(c1O)C2`, in series [2], the inhibition of growth at 1 µM turned out to be 0%. Moreover, the inhibition of growth at 10 µM in series [3] was found to be 0%.
In series [1], `Cc1ccnc(-c2cc(C)ccn2)c1` returned an MIC of 136 µM (≈ 25 µg/mL).

For orientation: MIC means the lowest concentration that inhibits growth of the organism. A high value points to weaker potency. As usually defined, the IC50 is the concentration that inhibits the measured activity by half. By CC50 is commonly meant the concentration at which the toxic effect on the cells reaches its halfway point. The low end stands for greater toxicity to the cells, the high end for lower toxicity to the cells.
